Test results: BindingDB's records for doi:10.1021/jm300238h (Sanford-Burnham Medical Research Institute, 2012)

Molecular target: Protease (Human immunodeficiency virus 1, UniProt Q9YQ12)
Assay: Inhibition of wild type HIV1 protease by FRET assay
Method in brief: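 Recombinant HIV-1 protease Q7K, desalted into 20 mM sodium acetate pH 5, apparent concentration ~50 nM (UV 280 nm). Inhibitors in DMSO, 12 concentrations, added with protease to buffer pH 4.7 (0.1 M NaOAc, 1 M NaCl, 1 mM EDTA, 1 mM DTT, 2% DMSO, 1 mg/mL BSA). Cleavage started by injecting EDANS/DABCYL peptide substrate. Ki from initial velocities fitted to the Morrison equation.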

Chain of Protease (Q9YQ12 whole entry): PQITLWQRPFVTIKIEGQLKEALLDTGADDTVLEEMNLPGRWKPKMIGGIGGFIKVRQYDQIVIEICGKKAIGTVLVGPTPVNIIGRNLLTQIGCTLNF

- Ki: 1 pM
SMILES: COc1ccc(S(=O)(=O)N(CC(C)C)C[C@@H](O)[C@H](Cc2ccccc2)NC(=O)[C@@H]2CN(c3cccc(C(C)=O)c3)C(=O)O2)cc1 [(5S)-3-(3-Acetylphenyl)-N-[(1S,2R)-1-benzyl-2-hydroxy-3-[isobutyl[(4-methoxyphenyl)sulfonyl]amino]propyl]-2-oxooxazolidine-5-carboxamide]
